The experiment can be described thus: Binding affinity to blood-brain barrier choline transporter in rat brain assessed as inhibition of [3H]choline uptake. The format is tissue-based. A digest of the protocol: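 In situ rat brain perfusion (Allen and Smith modification); inhibition of [3H]choline uptake into brain measured. Ki taken as analogue concentration inhibiting 50% of [3H]-choline uptake, calculated from a single inhibitor concentration. Ki values compared by ANOVA with Bonferroni's multiple comparisons test.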

Ki data for ten compounds are collected here from ChEMBL document CHEMBL1141726, “bis-Pyridinium cyclophanes: novel ligands with high affinity for the blood-brain barrier choline transporter” (Bioorg Med Chem Lett, 2008).

SMILES strings stand for the structures.

Usually Ki stands for the dissociation constant of the complex between target and ligand, obtained from inhibition or displacement.

Turning to `c1ccc2c[n+](CCCCCCCCCCCC[n+]3ccc4ccccc4c3)ccc2c1`, the Ki worked out at 22 µM.

Regarding `c1ccc2c[n+](CCCCCCCCCC[n+]3ccc4ccccc4c3)ccc2c1`, the Ki came out at 9.5 µM.

With `CCCCCCCC[n+]1cccc([C@@H]2CCCN2C)c1`, the Ki was 49 µM.

On to `c1ccc2c[n+](CCCCCC[n+]3ccc4ccccc4c3)ccc2c1`, for which the Ki came to 29 µM.

As to `C1#Cc2ccc[n+](c2)CCCCCCCC[n+]2cccc(c2)C#CCCCCCC1`, the Ki turned out to be 0.8 µM.

With `C1#Cc2ccc[n+](c2)CCCCCCCCC[n+]2cccc(c2)C#CCCCCCC1`, the Ki was 33.8 µM.

On to `C1#Cc2ccc[n+](c2)CCCC[n+]2cccc(c2)C#CCCCCCC1`, for which the Ki came out at 15.2 µM.

For `C1#Cc2ccc[n+](c2)CCCCCCC[n+]2cccc(c2)C#CCCCCCC1`, the Ki was found to be 1.4 µM.

For the compound `Cc1ccc[n+](CCCCCCCCCCCC[n+]2cccc(C)c2)c1`, the Ki stood at 36 µM.

For `C[N+](C)(C)CCO` [CHOLINE], the Ki was found to be 41 µM.
